For 93 compounds, fluorescence artifact activation results are on record in PubChem BioAssay AID504382 (The Scripps Research Institute Molecular Screening Center, 2011).

Screen size: about 2,500 compounds; about 460 (18%) were called active. These entries were drawn from the full list. Values without a mark were called inactive.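 How the source made its calls: active means mean activation above a cutoff of low control average plus 3 SD from the earlier screen (cut at about 12% in these data); inactive means the rest.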

The nature of the experiment: IANBD-channel fluorescence artefacts in buffer – biochemical, artefact control for cardiac RTF calcium sensitizer project, confirmation (AID 504382). Particulars: IANBD fluorescence interference counterscreen, EC20 Ca2+, at 7.2 µM, stronger effect = higher value, scaled: EC20 calcium 0, EC100 calcium 100. The procedure, abridged: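 Also added: EC20 calcium, 0.472 mM; dosing: single nominal 7.2 µM compound dose, 0.7% DMSO final; timing: 15 min, 25 °C; detection: fluorescence intensity, excitation 480 nm, emission 540 nm; replicates: each compound tested in triplicate wells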
In general terms: The purpose of a counterscreen is to sort out artefacts and off-target activity.
As to `C/C(=N/NC(=O)Nc1ccccc1)c1ccc(C)cc1`, the fluorescence artifact activation was -0.02%.
In the case of `Cc1ccc(/C=C2\Oc3c(ccc(O)c3CN3CCN(C)CC3)C2=O)cc1` it was 0.13%; in that of `CC(C)c1ccc(/C=C2\Oc3c(ccc(O)c3CN3CCN(C)CC3)C2=O)cc1`, -0.06%; in that of `Cc1ccc(-c2ccc(CO)o2)cc1N`, 28.2% (active).
As to `CN1CC=C2C(C#N)=C(N)C(C#N)(C#N)[C@H](c3cccc(Cl)c3)C2C1` (stereo partly drawn), the fluorescence artifact activation is 10.2%.
Under `COc1ccc(NC(=O)c2cccc(-c3ccc(O)cc3)c2)cn1` stands -0.04%; under `CCOC(=O)c1ccc(N=c2sc(C(=O)OC)cc(=O)n2CCCN2CCOCC2)cc1`, -0.02%.
Under `N#C/C(=C\c1ccc(N2CCOCC2)o1)C(=O)NCC1CCCO1` (stereo not drawn) stands -0.1%; under `O=C(NC1CCCCC1)C(c1ccc(F)cc1)N(Cc1ccccc1)C(=O)CN1C(=O)c2ccccc2S1(=O)=O` (stereo not drawn), 27.8% (active); under `CC(C)(C)C(=O)c1sc2nc(-c3cccs3)cc(C(F)(F)F)c2c1N`, 0.13%.
Under `COc1ccc(C2C(C(=O)c3cccs3)=C(O)C(=O)N2c2nnc(C)s2)cc1OC` (stereo not drawn) stands 0.77%.
Turning to `N#Cc1cccc(NC(=S)Nc2ccccc2)c1`, the fluorescence artifact activation is 0.03%.
`CC[n+]1c(/C=C/N(C)c2ccccc2)oc2ccc(F)cc21`: the fluorescence artifact activation was 0.51%.
Under `COc1c(Cl)ccc(Cl)c1C(=O)NCc1ccco1` stands 0.03%.
Regarding `Cc1nc(-n2[nH]c3c(c2=O)CCCC3)[nH]c(=O)c1Cc1ccccc1`, the fluorescence artifact activation was 7.51%.
Turning to `O=C(/C=C/c1cn(CC(O)CN2CCCCC2)c2ccccc12)c1cccs1` (stereo not drawn), the fluorescence artifact activation was 14.5% (active).
Under `COc1ccc2c3c(cccc13)C(=O)CC2` stands 1.92%; under `CCNC(=O)/C(C#N)=C/c1c(N2CCN(Cc3ccc4c(c3)OCO4)CC2)nc2c(C)cccn2c1=O`, 0.06%; under `NS(=O)(=O)c1ccc(NC(=O)COc2ccc(C(=O)c3ccc(F)cc3)cc2)cc1`, 545% (active).
In the case of `CCn1c(CNc2ccc(C(=O)O)cc2)nc2ccccc21` it was -0.08%.
Under `O=C(Cc1nc2ccccc2[nH]c1=O)c1ccccc1` stands 0.01%; under `NC(=O)C1(NC(=O)[C@@H]2CC3(CC(c4cccc(NC(=O)[C@@H]5CCC(=O)N5)c4)=NO3)CN2C(=O)c2ccccc2)CC1` (stereo partly drawn), 0.3%.
Turning to `O=C1S/C(=C/c2ccc(N3CCOCC3)o2)C(=O)N1Cc1ccc(F)cc1`, the fluorescence artifact activation is 16.8% (active).
Under `COc1ccc(/C=C/C=C2\N=C(SC)SC2=O)cc1` stands -0.02%; under `CCCCN1C(=O)/C(=C/C=C2/CC(C)(C)CN2C)SC1=S`, -0.02%; under `Cc1nn(C)c(C(=O)N2CCc3ccccc32)c1Br`, 23.4% (active).
In the case of `CCN1CCN(c2c(/C=C3\SC(=S)N(Cc4ccco4)C3=O)c(C)c(C#N)c(=O)n2C)CC1` it was 0.03%.
In the case of `CC(=O)Nc1ccc(N=Cc2nc(-c3ccc(C)cc3)oc2O)cc1` it was 8.23%; in that of `Nc1c(C(=O)Nc2ccc(S(=O)(=O)N3CCCC3)cc2)sc2nc3ccc(OC(F)(F)F)cc3cc12`, 0.16%; in that of `N#C/C(=C\c1c[nH]c2ccccc12)C(=O)Nc1ncc(Cc2ccc(Cl)cc2Cl)s1`, 5.66%.
`CC1CN(c2ccc(NS(=O)(=O)c3ccccc3)cc2C(=O)O)CC(C)O1` (stereo not drawn): the fluorescence artifact activation is 31.9% (active).
Under `O=C1C=C(NCc2ccco2)CC(c2ccc(Cl)cc2)C1` (stereo not drawn) stands 0.31%; under `COCCn1c(-c2ccc(C)cc2)nc2oc3cc(OC)ccc3c(=O)c2c1=O`, 0.27%.
In the case of `O=C(/C=C/c1nc2ccccc2s1)N1CCCCCC1` it was 7.06%; in that of `Cc1cccn2c(=O)c3cc(C#N)c(=NC(=O)c4cccs4)n(CCCOC(C)C)c3nc12`, -0.06%; in that of `Cc1ccc(C(C(=O)NC2CCCC2)N(C(=O)Cc2cccs2)c2cccc(C)c2C)o1` (stereo not drawn), 0%.
In the case of `Nc1nc(SCC(=O)Nc2ccccc2)nc2nc3c(cc12)CCCC3` it was 0.24%; in that of `Cc1ccc(C)c(C(=O)CCC(=O)NCc2ccc(Cl)cc2)c1`, 0.14%.
`N#C/C(=C\c1ccc(N2CCOCC2)o1)C(=O)NCCc1ccccc1`: the fluorescence artifact activation is 20.6% (active).
Under `NC(=O)c1c(NC(=O)C2COc3ccccc3O2)sc2c1CCN(Cc1ccccc1)C2` (stereo not drawn) stands 0.08%.
In the case of `c1ccc(Cn2c(-c3ccccc3)nc3nc4ccccc4nc32)cc1` it was 6.17%; in that of `CN(C)c1ccc(C=C2SC(=S)NC2=O)cc1`, 0.13%; in that of `COc1ccc(NC(=O)C(c2ccc(C)cc2)N(C)C(=O)Cc2cccs2)cc1` (stereo not drawn), 0.03%.
In the case of `COC(=O)c1ccc(-c2ccc(F)cc2)nc1C` it was -0.07%; in that of `Cn1c(CN2CCCC2)nc2cc(NC(=O)COc3ccc([N+](=O)[O-])cc3)ccc21`, 0.82%; in that of `CCOC(=O)COc1c(Cl)cc(C2NC(=S)NC(c3ccccc3)=C2C(C)=O)cc1OC` (stereo not drawn), 6.87%.
Regarding `COC(=O)CCCCCN1C(=O)/C(=C\c2ccncc2)SC1=S`, the fluorescence artifact activation was -0.01%.
In the case of `CCn1c(Cc2ccccc2)nnc1SCC(=O)OC(C)C` it was 0.3%; in that of `Cc1ccc(C(=O)/C=C/c2cn(CC(O)CN3CCOCC3)c3ccccc23)cc1` (stereo not drawn), 0.01%.
Take `COc1cc(/C=C/C=C2/CC/C(=C/C=C/c3ccc(O)c(OC)c3)C2=O)ccc1O`: the fluorescence artifact activation is 7.81%.
In the case of `O=c1c(/C=C(\O)c2ccc(F)cc2)nc2ccccc2n1-c1ccccc1` it was 0.04%.
In the case of `Cc1c(N2C(=O)/C(=C\c3ccc(N(C)C)cc3)N(C)C2=S)c(=O)n(-c2ccccc2)n1C` it was 0.17%; in that of `N#Cc1ccccc1NC(=O)CNc1ccc(Cl)c(C(F)(F)F)c1`, 1.46%.
Under `Cc1cc(C)n2nc3nc4c(cc3c2n1)CCCC4` stands 28.7% (active); under `COc1ccc(C(=O)/C=C/c2cn(CC(O)CN3CCOCC3)c3ccccc23)cc1` (stereo not drawn), 6.56%; under `COc1cccc(C(=O)NC2CC3CCCC(C2)N3CC(=O)Nc2ccc(N(C)C)cc2)c1` (stereo not drawn), 3.62%.
Regarding `O=C(CCN1C(=O)/C(=C/c2cccs2)SC1=S)NNC(=O)c1cccc(O)c1`, the fluorescence artifact activation was -0.08%.
In the case of `O=C(CN1CCc2ccccc2C1)Nc1cc(S(=O)(=O)N2CCOCC2)ccc1N1CCOCC1` it was 0.07%; in that of `CN(C)c1ccc(/C=C2\SC(N3CCCCC3)=NC2=O)cc1`, 193% (active); in that of `COc1ccc(C(=O)N/N=C/c2sc3ccccc3c2O)cc1`, 1.31%.
Under `COc1ccc(-c2cc(C3CC3)nc(SCC(=O)c3cccs3)c2C#N)cc1` stands 0.1%; under `COc1ccc(C(=O)O)cc1S(=O)(=O)NCCc1ccccn1`, 0.58%; under `C=CCOc1ccccc1CNc1cccc(F)c1`, 1.22%.
Under `Clc1cccc(C[n+]2cc(-c3ccccc3)n3c2CCC3)c1` stands -0.06%; under `COc1cc(N2CCCC2)c(OC)cc1/C=C1/NC(=S)NC1=O`, 16.7% (active).
With `COC(=O)c1ccc(CSc2nnc(NCc3ccccc3)s2)o1`, the fluorescence artifact activation is 4.53%.
In the case of `C/C(O)=c1/ccc2cccc3nc(C)nc1c23` it was 13.3% (active); in that of `Cn1cnnc1Sc1nc2ccccc2nc1NS(=O)(=O)c1ccccc1`, 4.87%; in that of `CC(C)C12CN(C(=O)c3ccccc3[N+](=O)[O-])CC(C(C)C)(CN(C(=O)c3ccccc3[N+](=O)[O-])C1)C2=O`, 0.02%.
In the case of `CC1CCC(C(C)C)C(OC(=O)Cn2c(-c3ccccc3)[n+](C)c3ccccc32)C1` (stereo not drawn) it was 0%.
Under `CC(=O)n1cc(CO)c2ccccc21` stands 95.5% (active); under `N#CC1=C(N)OC2=C(CC/C2=C\c2ccccc2)C1c1ccccc1` (stereo not drawn), 1.94%.
As to `CN(C)c1ccc(/C=C2\SC(=S)N(Nc3ncc(C(F)(F)F)cc3Cl)C2=O)cc1`, the fluorescence artifact activation is 1.93%.
Under `CC(C)(ONC(=O)Nc1ccccc1Cl)C(=O)O` stands 314% (active); under `O=C(CSc1ccc(Cl)cc1)Nc1cccc(NC(=O)c2ccco2)c1`, 0.39%.
Under `CC1C/C(=C/c2cccn2C)C(=O)/C(=C/c2cccn2C)C1` (stereo not drawn) stands 0.08%; under `C=CCN1C(=O)/C(=C\C=C2\N(C)c3ccccc3C2(C)C)SC1=S`, 0.06%; under `Cc1ccc(N/C=C2/Sc3ccccc3NC2=O)cc1`, 0.14%.
Regarding `CC(C)NC(=O)/C(C#N)=C/c1ccc(N(C)C)o1`, the fluorescence artifact activation is 0.18%.
As for `COc1ccc(S(=O)(=O)N2CCC(C(=O)NC(C)CCc3ccccc3)CC2)cc1` (stereo not drawn), the fluorescence artifact activation is -0.01%.
Under `COc1ccc(Nc2nc3ccc(C)cc3cc2C#N)c(OC)c1` stands 0.04%; under `CCCN1C(=O)S/C(=C/c2ccc(N3CCOCC3)o2)C1=O`, 31.7% (active).
Take `CN1CCN(CCNC(=O)Nc2ccc(Cl)cc2)CC1`: the fluorescence artifact activation is 3.25%.
In the case of `O=C(CSc1nc2ccccc2s1)NNC(=S)Nc1ccccc1` it was 193% (active); in that of `CN(CC(=O)NCc1ccc(Cl)cc1)S(=O)(=O)c1cccc2cccnc12`, 0.14%; in that of `COc1ccc(N/C=C\C(=O)c2ccc(Br)cc2)cc1OC`, 15.4% (active).
Under `O=C(COC(=O)c1ccc(S(=O)(=O)N2CCCC2)cc1)NCc1ccco1` stands 0.32%; under `COc1ccc(CCNC(=O)c2ccccc2OCc2c(C)noc2C)cc1`, -0.02%.
Under `O=C(CSc1ccc(-c2cccs2)nn1)N1CCCCC1` stands 0.91%; under `O=c1nc2c(O)cccn2c2c1c(=O)[nH]c1ccccc12`, 0.02%; under `O=C(Nc1cc2c(cc1Br)OCCCO2)c1cccnc1`, -0.06%.
Regarding `O=C(O)C(c1ccccc1)N1C(=O)/C(=C\c2ccc(-c3ccc(Br)cc3)o2)SC1=S` (stereo not drawn), the fluorescence artifact activation is 68.3% (active).
Under `O=C1c2cccc3c([N+](=O)[O-])ccc(c23)C(=O)N1Cc1cccnc1` stands 0.04%.
